# Measurements published in ChEMBL document CHEMBL1122426, “Radioiodine-labeled N,N-dimethyl-N'-(2-hydroxy-3-alkyl-5-iodobenzyl)-1,3-propanediamines for brain perfusion imaging” (J Med Chem, 1983).
# Experiments:
# Rattus norvegicus [1] = assay: Biodistribution of I-125 labeled compound in rat blood, 1 hr after intravenous injection. value expressed in average % dose per organ; value may range from 1.13 to 1.60; assay type: ADME, organism-based; conditions: in vivo
# Rattus norvegicus [2] = assay: Biodistribution of I-125 labeled compound in rat blood, 2 min after intravenous injection. value expressed in average % dose per organ; value may range from 4.84 to 5.25; assay type: ADME, organism-based; conditions: in vivo
# Rattus norvegicus [3] = assay: Biodistribution of I-125 labeled compound in rat brain to blood ratio, 2 m in after intravenous injection. value expressed in % dose per gram ratio; assay type: ADME, organism-based
# Summary of the method: (§1)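 Rats given I-125 diamine iv; tissue activity at 2 min or 1 h compared with diluted injected-dose aliquots. % dose per gram approximated as % dose per organ divided by mean organ weight (brain 1.65 g; blood 18 g). Ratio taken from the per-gram values.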
# Rattus norvegicus [4] = assay: Biodistribution of I-125 labeled compound in rat heart, 2 min after intravenous injection. value expressed in average % dose per organ; value may range from 1.95 to 2.54; assay type: ADME, organism-based; conditions: in vivo
# Rattus norvegicus [5] = assay: Biodistribution of I-125 labeled compound in rat liver, 1 hr after intravenous injection. value expressed in average % dose per organ; value may range from 8.10 to 10.6; assay type: ADME, organism-based; conditions: in vivo
# Rattus norvegicus [6] = assay: Biodistribution of I-125 labeled compound in rat brain, 1 hr after intravenous injection. value expressed in average % dose per organ; value may range from 1.39 to 1.47; assay type: ADME, organism-based; conditions: in vivo
# Rattus norvegicus [7] = assay: Biodistribution of I-125 labeled compound in rat liver, 2 min after intravenous injection. value expressed in average % dose per organ; value may range from 8.10 to 8.95; assay type: ADME, organism-based; conditions: in vivo
# Rattus norvegicus [8] = assay: Biodistribution of I-125 labeled compound in rat thyroid, 1 hr after intravenous injection. value expressed in average % dose per organ; value may range from 0.18 to 0.25; assay type: ADME, organism-based, Thyroid gland; conditions: in vivo
# Rattus norvegicus [9] = assay: Biodistribution of I-125 labeled compound in rat thyroid, 2 min after intravenous injection. value expressed in average % dose per organ; value may range from 0.13 to 0.20; assay type: ADME, organism-based, Thyroid gland; conditions: in vivo
# Rattus norvegicus [10] = assay: Biodistribution of I-125 labeled compound in rat brain, 2 min after intravenous injection. value expressed in average % dose per organ; value may range from 1.28 to 1.56; assay type: ADME, organism-based; conditions: in vivo
# Rattus norvegicus [11] = assay: Biodistribution of I-125 labeled compound in rat heart, 1 hr after intravenous injection. value expressed in average % dose per organ; value may range from 1.54 to 1.76; assay type: ADME, organism-based; conditions: in vivo
# Rattus norvegicus [12] = species: Rattus norvegicus; assay: Distribution coefficient at pH 7.0 in rat; assay type: ADME, organism-based
# Summary of the method: (§2)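 Octanol/buffer partition: I-125 labeled diamine mixed with 3 g each of 1-octanol and 0.1 M phosphate buffer at pH 7.0 or 7.4, vortexed 3× 1 min, centrifuged 5 min. Two 0.5 g samples of each layer counted. Value is cpm/g octanol over cpm/g buffer, usually repeated three times.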
# Rattus norvegicus [13] = species: Rattus norvegicus; assay: Distribution coefficient at pH 7.4 in rat; assay type: ADME, organism-based; summary of the method: as §2
# Rattus norvegicus [14] = assay: Biodistribution of I-125 labeled compound in rat muscle, 2 min after intravenous injection. value expressed in average % dose per organ; value may range from 7.52 to 9.77; assay type: ADME, organism-based, Muscle tissue; conditions: in vivo
# [15] = The protein binding ability of compound was expressed in Percent free; assay type: ADME; conditions: read-out: % free
# Summary of the method: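 Binding to pooled human serum was measured by equilibrium dialysis. 0.4 mL serum and 0.4 mL 0.15 M phosphate buffer, pH 7.4, were separated by a membrane, and 0.025 μCi radiolabeled diamine was added on the buffer side. Cells were rotated at 37 °C for 18 h, and aliquots from both sides were weighed and counted. % free = buffer/serum radioactivity concentration ratio × 100. The membrane was also counted.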
# Rattus norvegicus [16] = assay: Biodistribution of I-125 labeled compound in rat lungs, 1 hr after intravenous injection. value expressed in average % dose per organ; value may range from 14.0 to 17.9; assay type: ADME, organism-based, Lung; conditions: in vivo
# Rattus norvegicus [17] = assay: Biodistribution of I-125 labeled compound in rat muscle, 1 hr after intravenous injection. value expressed in average % dose per organ; value may range from 11.9 to 16.0; assay type: ADME, organism-based, Muscle tissue; conditions: in vivo
# Rattus norvegicus [18] = assay: Biodistribution of I-125 labeled compound in rat lungs, 2 min after intravenous injection. value expressed in average % dose per organ; value may range from 36.9 to 42.9; assay type: ADME, organism-based, Lung; conditions: in vivo
# Rattus norvegicus [19] = assay: Biodistribution of I-125 labeled compound in rat brain to blood ratio, 1 hr after intravenous injection. value expressed in % dose per gram ratio; assay type: ADME, organism-based; summary of the method: as §1
# Rattus norvegicus [20] = assay: Biodistribution of I-125 labeled compound in rat blood, 1 hr after intravenous injection. value expressed in average % dose per organ; value may range from 1.64 to 1.91; assay type: ADME, organism-based; conditions: in vivo
# Rattus norvegicus [21] = assay: Biodistribution of I-125 labeled compound in rat blood, 2 min after intravenous injection. value expressed in average % dose per organ; value may range from 3.95 to 6.09; assay type: ADME, organism-based; conditions: in vivo
# Rattus norvegicus [22] = assay: Biodistribution of I-125 labeled compound in rat brain to blood ratio, 2 min after intravenous injection. value expressed in % dose per gram ratio; assay type: ADME, organism-based; summary of the method: as §1
# Rattus norvegicus [23] = assay: Biodistribution of I-125 labeled compound in rat heart, 2 min after intravenous injection. value expressed in average % dose per organ; value may range from 2.13 to 2.96; assay type: ADME, organism-based; conditions: in vivo
# Rattus norvegicus [24] = assay: Biodistribution of I-125 labeled compound in rat liver, 1 hr after intravenous injection. value expressed in average % dose per organ; value may range from 11.0 to 13.4; assay type: ADME, organism-based; conditions: in vivo
# Rattus norvegicus [25] = assay: Biodistribution of I-125 labeled compound in rat brain, 1 hr after intravenous injection. value expressed in average % dose per organ; value may range from 0.95 to 1.00; assay type: ADME, organism-based; conditions: in vivo
# Rattus norvegicus [26] = assay: Biodistribution of I-125 labeled compound in rat liver, 2 min after intravenous injection. value expressed in average % dose per organ; value may range from 12.3 to 15.0; assay type: ADME, organism-based; conditions: in vivo
# Rattus norvegicus [27] = assay: Biodistribution of I-125 labeled compound in rat thyroid, 1 hr after intravenous injection. value expressed in average% dose per organ; value may range from 0.19 to 0.25; assay type: ADME, organism-based, Thyroid gland; conditions: in vivo
# Rattus norvegicus [28] = assay: Biodistribution of I-125 labeled compound in rat thyroid, 2 min after intravenous injection. value expressed in average % dose per organ; value may range from 0.13 to 0.19; assay type: ADME, organism-based, Thyroid gland; conditions: in vivo
# Rattus norvegicus [29] = assay: Biodistribution of I-125 labeled compound in rat brain, 2 min after intravenous injection. value expressed in average% dose per organ; value may range from 0.85 to 1.01; assay type: ADME, organism-based; conditions: in vivo
# Rattus norvegicus [30] = assay: Biodistribution of I-125 labeled compound in rat heart, 1 hr after intravenous injection. value expressed in average % dose per organ; value may range from 2.29 to 2.35; assay type: ADME, organism-based; conditions: in vivo
# Rattus norvegicus [31] = assay: Biodistribution of I-125 labeled compound in rat […] ratio, 1 hr after intravenous injection. value expressed in % dose per gram ratio; assay type: ADME, organism-based; conditions: in vivo
# Rattus norvegicus [32] = assay: Biodistribution of I-125 labeled compound in rat lungs, 1 hr after intravenous injection. value expressed in average % dose per organ; value may range from 15.1 to 17.1; assay type: ADME, organism-based, Lung; conditions: in vivo
# Rattus norvegicus [33] = assay: Biodistribution of I-125 labeled compound in rat lungs, 2 min after intravenous injection. value expressed in average % dose per organ; value may range from 31.6 to 34.0; assay type: ADME, organism-based, Lung; conditions: in vivo
# Rattus norvegicus [34] = assay: Biodistribution of I-125 labeled compound in rat muscle, 1 hr after intravenous injection. value expressed in average % dose per organ; value may range from 11.0 to 15. 8; assay type: ADME, organism-based, Muscle tissue; conditions: in vivo
# Rattus norvegicus [35] = assay: Biodistribution of I-125 labeled compound in rat muscle, 2 min after intravenous injection. value expressed in average % dose per organ; value may range from 5.95 to 6.51; assay type: ADME, organism-based, Muscle tissue; conditions: in vivo
smiles,measurement,setting,value
CCC(C)c1cc(I)cc(CNCCCN(C)C)c1O (stereo not drawn),Average dose per organ,Rattus norvegicus [1],1.33%
same,Average dose per organ,Rattus norvegicus [2],5.05%
same,Ratio,Rattus norvegicus [3],2.96%
same,Average dose per organ,Rattus norvegicus [4],2.15%
same,Average dose per organ,Rattus norvegicus [5],9.74%
same,Average dose per organ,Rattus norvegicus [6],1.43%
same,Average dose per organ,Rattus norvegicus [7],8.65%
same,Average dose per organ,Rattus norvegicus [8],0.22%
same,Average dose per organ,Rattus norvegicus [9],0.16%
same,Average dose per organ,Rattus norvegicus [10],1.39%
same,Average dose per organ,Rattus norvegicus [11],1.68%
same,Distribution coefficient,Rattus norvegicus [12],77.4
same,Distribution coefficient,Rattus norvegicus [13],389
same,Average dose per organ,Rattus norvegicus [14],8.38%
same,fraction unbound,[15],0.0762
same,Average dose per organ,Rattus norvegicus [16],15.8%
same,Average dose per organ,Rattus norvegicus [17],13.3%
same,Average dose per organ,Rattus norvegicus [18],39.8%
same,Ratio,Rattus norvegicus [19],11.5%
CN(C)CCCNCc1cc(I)cc(C2CCCCC2)c1O,Average dose per organ,Rattus norvegicus [20],1.74%
same,Average dose per organ,Rattus norvegicus [21],5.3%
same,Ratio,Rattus norvegicus [22],1.91%
same,Average dose per organ,Rattus norvegicus [23],2.51%
same,Average dose per organ,Rattus norvegicus [24],12.4%
same,Average dose per organ,Rattus norvegicus [25],0.97%
same,Average dose per organ,Rattus norvegicus [26],13.8%
same,Average dose per organ,Rattus norvegicus [27],0.22%
same,Average dose per organ,Rattus norvegicus [28],0.16%
same,Average dose per organ,Rattus norvegicus [29],0.94%
same,Average dose per organ,Rattus norvegicus [30],2.33%
same,Distribution coefficient,Rattus norvegicus [12],260
same,Distribution coefficient,Rattus norvegicus [13],468
same,fraction unbound,[15],0.0517
same,Ratio,Rattus norvegicus [31],5.99%
same,Average dose per organ,Rattus norvegicus [32],16.3%
same,Average dose per organ,Rattus norvegicus [33],33%
same,Average dose per organ,Rattus norvegicus [34],13.4%
same,Average dose per organ,Rattus norvegicus [35],6.17%
